Our source for the Ki values is ChEMBL document CHEMBL1124626, “Inhibition of 125I-labeled ristocetin binding to Micrococcus luteus cells by the peptides related to bacterial cell wall mucopeptide precursors: quantitative structure-activity relationships” (J Med Chem, 1989).

Peptide text beside a SMILES is read from it.

The first assay has as its system Micrococcus luteus. The assay is described as follows: Inhibition of [125I]ristocetin binding to micrococcus luteus cells. Format: functional, organism-based. The method in brief: (§1)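 Lyophilized M. luteus cells were boiled in 1% sodium lauryl sulfate, washed with water, and stored at 4 °C. Ristocetin was iodinated with 125I/I2 and purified on CM-cellulose. Duplicate tubes held 50 μg cells, 1 μg labeled antibiotic and varied N-acetyl peptide in sodium citrate buffer, pH 5.1, in 0.2 mL at room temperature. Tubes were centrifuged at 10000g for 10 min and supernatant γ-counted. Ki came from Cheng-Prusoff using the Scatchard Kd.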
What is called Ki is a measure of affinity in units of concentration, obtained from inhibition or displacement. A high value points to weaker binding. `CC(=O)N[C@H](C)C(=O)O` had a Ki of 3200 µM.

As for `CC(=O)N[C@H](C)C(=O)NCC(=O)O`, the Ki amounted to 3100 µM. Same read-out and setting: under `CC(=O)N[C@H](C)C(=O)N[C@H](Cc1ccccc1)C(=O)O` stands 8.7 µM; under `CC(=O)N[C@H](CC(C)C)C(=O)NCC(=O)O`, 11000 µM; under `CC(=O)N[C@H](C)C(=O)N[C@H](C)C(=O)O`, 73 µM. In the case of `CC(=O)N[C@H](C)C(=O)N[C@H](C)C(=O)N[C@H](C)C(=O)O`, the inhibition constant Ki is 42 µM. Take `CC(=O)N[C@H](Cc1ccccc1)C(=O)O`: the inhibition constant (Ki) stood at 100 µM.

Regarding `CC(=O)NCC(=O)N[C@H](Cc1ccccc1)C(=O)O`, the inhibition constant (Ki) turned out to be 9.8 µM. The same measure, in the same setting: with `CSCC[C@@H](NC(C)=O)C(=O)O` the figure was 2400 µM. The same measure, in the same setting: with `CC(=O)N[C@H](Cc1c[nH]c2ccccc12)C(=O)O` the figure was 160 µM; with `CC(=O)NCC(=O)N[C@@H](CC(C)C)C(=O)O`, 590 µM; with `CC(=O)N[C@H](CC(C)C)C(=O)N[C@H](CC(C)C)C(=O)O`, 4500 µM.

In the case of `CC(=O)N[C@@H](Cc1ccccc1)C(=O)NCC(=O)NCC(=O)O` (Ac-Phe-Gly-Gly-OH), affinity was put at a Ki of 1600 µM.

In turn, `CC(=O)N1CCC[C@H]1C(=O)NCC(=O)NCC(=O)O` (Ac-Pro-Gly-Gly-OH) came in with a Ki of 1600 µM. The same measure, in the same setting: under `CC(=O)N[C@@H](Cc1c[nH]c2ccccc12)C(=O)NCC(=O)NCC(=O)O` (Ac-Trp-Gly-Gly-OH) stands 1200 µM; under `CC(=O)NCC(=O)O` [ACETURIC ACID], 29000 µM.

The subject of a further assay is Micrococcus luteus. The assay is described as follows: Inhibition of [125I]ristocetin binding to micrococcus luteus cell wall (UDP-N-acetylmuramylpentapeptide). Format: functional, organism-based. The method in brief: as §1
As for `CC(=O)N[C@H](CC(N)=O)C(=O)O`, affinity was put at a Ki of 9000 µM.

In the case of `CC(=O)NCC(=O)N[C@@H](C(=O)O)C(C)C`, the affinity corresponds to a Ki of 340 µM. The same measure, in the same setting: with `CC(=O)NCC(=O)N[C@H](CC(N)=O)C(=O)O` the figure was 720 µM; with `CC(=O)NCC(=O)N[C@H](CO)C(=O)O`, 540 µM; with `CC(=O)N[C@@H](C(=O)O)C(C)C`, 3100 µM. As to `CC[C@@H](C)[C@@H](NC(C)=O)C(=O)O`, affinity was put at a Ki of 2800 µM. Same read-out and setting: under `CC(=O)NCC(=O)N[C@H](C)C(=O)O` stands 130 µM; under `CC(=O)NCC(=O)NCC(=O)O`, 4600 µM. On the same count and under the same terms, with `CC(=O)N[C@H](CC(C)C)C(=O)NCC(=O)NCC(=O)O` the figure was 1900 µM; with `CC(=O)N[C@H](CC(C)C)C(=O)O`, 2800 µM.

`CC(=O)NC(C(=O)O)c1ccc(O)cc1` (centres undefined) had a Ki of 4200 µM. On the same count and under the same terms, with `C[C@@H](NC(=O)OCc1ccccc1)C(=O)O` the figure was 5100 µM.

`CC(=O)N[C@@H](CC(C)C)C(=O)NCC(=O)NCC(=O)O` showed a Ki of 2000 µM.

As to `CC(=O)NCC(=O)N[C@@H](C(=O)O)[C@H](C)O`, affinity was put at a Ki of 4700 µM. The same measure, in the same setting: with `CC(=O)N[C@@H](CCCCN)C(=O)N[C@H](C)C(=O)N[C@H](C)C(=O)O` the figure was 16 µM; with `CC(=O)NCC(=O)N[C@H](CC(=O)O)C(=O)O`, 1400 µM; with `CC(=O)NCC(=O)NCC(=O)NCC(=O)O` (Ac-Gly-Gly-Gly-OH), 7100 µM. `CC(=O)N[C@@H](Cc1ccc(O)cc1)C(=O)NCC(=O)NCC(=O)O` (Ac-Tyr-Gly-Gly-OH) had a Ki of 1300 µM.
